Results of several laboratories.
Protocols differ between the studies behind these lines.
Organism: Pseudomonas aeruginosa

`COc1cc(Cc2cnc(N)nc2N)cc(OC)c1OC` gave an MBC of 16 µg/mL (microbial killing; broth dilution; 48 h).
With `CC(C)COc1c(NC(=O)c2ccc(NC(=O)[C@H](CC(N)=O)NC(=O)c3ccc(NC(=O)c4ccc(C#N)cc4)cc3)cc2)ccc(C(=O)Nc2ccc(C(=O)O)cc2)c1O` the MIC was greater than 64 µg/mL (microbial growth; PA14).
With `C=CCOc1c(C)c(O)c(C(=O)/C=C/c2ccccc2)c(OC)c1C` the MBC was greater than 5000 µg/mL (microbial killing; broth dilution; ATCC27853).
With `CC(C)Oc1c(NC(=O)c2ccc(NC(=O)[C@H](CC(N)=O)NC(=O)c3ccc(CCNC(=O)c4ccc(C#N)cc4)cc3)cc2)ccc(C(=O)Nc2ccc(C(=O)O)cc2)c1O` the MIC was greater than 64 µg/mL (microbial growth; PA14).
For `COc1c(C)c(OC)c2c(c1C)OC(c1ccccc1)CC2=O` (stereo not shown), the MBC was greater than 5000 µg/mL (microbial killing; broth dilution; ATCC27853).
For `CC(C)Oc1c(NC(=O)c2ccc(NC(=O)[C@H](CC(N)=O)NC(=O)c3ccc(CNC(=O)c4ccc(C#N)cc4)cc3)cc2)ccc(C(=O)Nc2ccc(C(=O)O)cc2)c1O`, the MIC was greater than 64 µg/mL (microbial growth; PA14).
For `CC(C)c1cccc(=O)c(O)c1`, the MIC80 was greater than 71.4 µM (microbial growth; broth dilution; ATCC27853).
The IC50 of `C#CCCCCCCCCC=CCC(O)CC(O)CO` (stereo not shown) is reported as greater than 200 µg/mL (microbial growth; broth dilution; ATCC27853).
For `COc1cc(C=CC(=O)CC(c2ccc([N+](=O)[O-])cc2)n2ccnc2)ccc1O` (stereo not shown), the inhibition zone was 7.67 mm (microbial growth; disc diffusion; ATCC27853; 500 µg/mL).
The MIC of `CC(C)Oc1c(NC(=O)c2ccc(NC(=O)[C@H](CC(N)=O)NC(=O)c3ccc(NC(=O)c4ccc(C#N)c(Cl)c4)cc3)cc2)ccc(C(=O)Nc2ccc(C(=O)O)cc2)c1O` is reported as greater than 64 µg/mL (microbial growth; PA14).
For `O=C(Sc1cccccc1=O)c1ccccc1`, the MIC80 was greater than 71.4 µM (microbial growth; broth dilution; ATCC27853).
With `CCn1cc(C(=O)O)c(=O)c2cc(F)c(N3CCNCC3)cc21` the MBC was 2 µM (microbial killing; broth dilution; ATCC9027).
The MBC of `COc1c(C)c(OC(=O)c2ccc(C)cc2)c(C)c(O)c1C(=O)/C=C/c1ccccc1` is reported as greater than 5000 µg/mL (microbial killing; broth dilution; ATCC27853).
`CC[C@H]1OC(=O)[C@H](C)[C@@H](O[C@H]2C[C@@](C)(OC)[C@@H](O)[C@H](C)O2)[C@H](C)[C@@H](O[C@@H]2O[C@H](C)C[C@H](N(C)C)[C@H]2O)[C@](C)(O)C[C@@H](C)/C(=N\OCOCCOC)[C@H](C)[C@@H](O)[C@]1(C)O` has an inhibition zone of 19 mm (microbial growth; disc diffusion; ATCC9721; 20000 µg/mL; 24 h).
`CC1(C)S[C@@H]2[C@H](NC(=O)[C@H](N)c3ccc(O)cc3)C(=O)N2[C@H]1C(=O)O` has an inhibition zone of 13.8 mm (microbial growth; disc diffusion; ATCC27853; 500 µg/mL).
`O=C(Cc1ccccc1)Sc1cccccc1=O` gave an MIC80 of greater than 71.4 µM (microbial growth; broth dilution; ATCC27853).
`COc1cc(C=Cc2cc(-c3ccccc3)nc(O)n2)ccc1O` gave an inhibition zone of 14.3 mm (microbial growth; disc diffusion; ATCC27853; 500 µg/mL).
`CC1(C)SC2C(NC(=O)C(NC(=O)C3=C(O)C4CCCN4C3=O)c3ccccc3)C(=O)N2C1C(=O)O` (stereo not shown) gave an inhibition zone of 12 mm (microbial growth; well diffusion; PAO1; 200 µM).
With `C=CCCCCCCCCCCCC(O)CC(O)CO` (stereo not shown) the IC50 was greater than 200 µg/mL (microbial growth; broth dilution; ATCC27853).
`COc1c(C)c(OS(=O)(=O)c2ccc3ccccc3c2)c(C)c(OS(=O)(=O)c2ccc3ccccc3c2)c1C(=O)/C=C/c1ccccc1` has an inhibition zone of 14 mm (microbial growth; well diffusion; ATCC27853; 5 µg/mL).
`CC(C)CC1NC(=O)C(C(=O)NC(C(=O)NC2C(=O)N3C2SC(C)(C)C3C(=O)O)c2ccccc2)=C1O` (stereo not shown) gave an inhibition zone of 11.7 mm (microbial growth; well diffusion; PAO1; 200 µM).
With `CC(C)Oc1c(NC(=O)c2ccc(NC(=O)[C@H](CC(N)=O)NC(=O)c3ccc(NC(=O)C(C)Oc4ccc(C#N)cc4)cc3)cc2)ccc(C(=O)Nc2ccc(C(=O)O)cc2)c1O` (stereo partly shown) the MIC was greater than 64 µg/mL (microbial growth; PA14).
The MIC80 of `O=c1cccccc1S` is reported as greater than 71.4 µM (microbial growth; broth dilution; ATCC27853).
For `CC1(C)SC2C(NC(=O)C(NC(=O)C3=C(O)C4(CC4)NC3=O)c3ccccc3)C(=O)N2C1C(=O)O` (stereo not shown), the inhibition zone was 12 mm (microbial growth; well diffusion; PAO1; 200 µM).
For `O=c1cccccc1Sc1cccccc1=O`, the MIC80 was greater than 71.4 µM (microbial growth; broth dilution; ATCC27853).
`COc1cc(C=Cc2cc(-c3ccc(N(C)C)cc3)nc(O)n2)ccc1O` has an inhibition zone of 7 mm (microbial growth; disc diffusion; ATCC27853; 250 µg/mL).
For `COc1c(C)c(OS(=O)(=O)c2ccc3ccccc3c2)c(C)c(O)c1C(=O)/C=C/c1ccccc1`, the MBC was greater than 5000 µg/mL (microbial killing; broth dilution; ATCC27853).
For `CC(C)Oc1c(NC(=O)c2ccc(NC(=O)[C@H](CC(N)=O)NC(=O)c3ccc(NC(=O)c4ccc(S(C)(=O)=O)cc4)cc3)cc2)ccc(C(=O)Nc2ccc(C(=O)O)cc2)c1O`, the MIC was greater than 64 µg/mL (microbial growth; PA14).
`CCCCCCCC(=O)Oc1c(C)c(O)c(C(=O)/C=C/c2ccccc2)c(OC)c1C` has an MBC of greater than 5000 µg/mL (microbial killing; broth dilution; ATCC27853).
`COc1cc(C=CC(=O)CC(c2ccc(N(C)C)cc2)n2ccnc2)ccc1O` (stereo not shown) has an inhibition zone of 7.66 mm (microbial growth; disc diffusion; ATCC27853; 250 µg/mL).
`COc1c(C)c(O)c(C)c(O)c1C(=O)/C=C/c1ccccc1` has an MBC of greater than 5000 µg/mL (microbial killing; broth dilution; ATCC27853).
With `CC[C@H](C)[C@H](NC(=O)OCC1c2ccccc2-c2ccccc21)C(=O)Sc1cccccc1=O` the MIC80 was greater than 71.4 µM (microbial growth; broth dilution; ATCC27853).
`CC1(C)SC2C(NC(=O)C(NC(=O)C3=C(O)C(Cc4ccccc4)NC3=O)c3ccccc3)C(=O)N2C1C(=O)O` (stereo not shown) gave an inhibition zone of 10.7 mm (microbial growth; well diffusion; PAO1; 200 µM).
For `CCCCCCCCCC(=O)Oc1c(C)c(O)c(C(=O)/C=C/c2ccccc2)c(OC)c1C`, the MBC was greater than 5000 µg/mL (microbial killing; broth dilution; ATCC27853).
